According to ChEMBL document CHEMBL1139875, “Discovery of 4-aminobutyric acid derivatives possessing anticonvulsant and antinociceptive activities: a hybrid pharmacophore approach” (2007):

system: Rattus norvegicus; test: Effect on spontaneous pain in Sprague-Dawley rat CCI model assessed as duration of paw withdrawal at 100 mg/kg, ip after 0.5 hr; format: functional; details: route intraperitoneal
How it was run: (§1)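 CCI rats (n = 4) dosed 100 mg/kg i.p. (vehicle 30% v/v PEG 400 in water). After 10 min acclimatization in a cage 5 cm above ground, cumulative time the ipsilateral paw was held off the floor over 5 min recorded, excluding locomotion lifts. Mean ± SEM; ANOVA/Bonferroni versus predrug.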

SMILES | Activity
NC(=O)N1c2ccccc2C=Cc2ccccc21 [CARBAMAZEPINE] | 24.6 s
NCC1(CC(=O)O)CCCCC1 [GABAPENTIN] | 62.2 s
Nc1nnc(-c2cccc(Cl)c2Cl)c(N)n1 [LAMOTRIGINE] | 69.2 s

system: Rattus norvegicus; test: Effect on spontaneous pain in Sprague-Dawley rat CCI model assessed as duration of paw withdrawal at 100 mg/kg, ip after 1 hr; format: functional; details: route intraperitoneal; how it was run: as §1

SMILES | Activity
NC(=O)N1c2ccccc2C=Cc2ccccc21 [CARBAMAZEPINE] | 17.8 s
NCC1(CC(=O)O)CCCCC1 [GABAPENTIN] | 15.5 s
Nc1nnc(-c2cccc(Cl)c2Cl)c(N)n1 [LAMOTRIGINE] | 79 s

system: Rattus norvegicus; test: Effect on spontaneous pain in Sprague-Dawley rat CCI model assessed as duration of paw withdrawal at 100 mg/kg, ip after 1.5 hrs; format: functional; details: route intraperitoneal
How it was run: (§2)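 Unilateral CCI of sciatic nerve (Bennett and Xie) in Sprague-Dawley rats under i.p. pentobarbital sodium (65 mg/kg). Spontaneous pain is scored over 5 min after 10 min acclimatization, as cumulative time the ipsilateral paw is held off the floor. Paw lifts from locomotion or repositioning are excluded. Drug is given at 100 mg/kg i.p. with 30% v/v PEG 400 vehicle. Mean ± SEM, n = 4, compared with predrug by ANOVA/Bonferroni.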

SMILES | Activity
NC(=O)N1c2ccccc2C=Cc2ccccc21 [CARBAMAZEPINE] | 32.8 s
NCC1(CC(=O)O)CCCCC1 [GABAPENTIN] | 13.1 s
Nc1nnc(-c2cccc(Cl)c2Cl)c(N)n1 [LAMOTRIGINE] | 76.9 s

system: Rattus norvegicus; test: Effect on spontaneous pain in Sprague-Dawley rat CCI model assessed as duration of paw withdrawal at 100 mg/kg, ip after 2 hrs; format: functional; details: route intraperitoneal; how it was run: as §2

SMILES | Activity
NC(=O)N1c2ccccc2C=Cc2ccccc21 [CARBAMAZEPINE] | 67.4 s
NCC1(CC(=O)O)CCCCC1 [GABAPENTIN] | 11 s
Nc1nnc(-c2cccc(Cl)c2Cl)c(N)n1 [LAMOTRIGINE] | 71.2 s

system: Rattus norvegicus; test: Anti-dynamic allodynia effect in Sprague-Dawley rat SNL model assessed as latency to paw withdrawal 100 mg/kg, ip after 0.5 hr; format: functional; details: route intraperitoneal
How it was run: (§3)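 Left L5 spinal nerve ligation rats, tested preoperatively and 9 days postoperatively, then given 100 mg/kg i.p. (vehicle 30% v/v PEG 400 in water). After 10 min acclimatization, plantar surface of affected paw stroked mildly with a cotton-bud; paw lift response recorded. n = 4; retested 0.5-2.5 h post-dose.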

SMILES | Activity
NC(=O)N1c2ccccc2C=Cc2ccccc21 [CARBAMAZEPINE] | 14.7 s
NCC1(CC(=O)O)CCCCC1 [GABAPENTIN] | 1.5 s
Nc1nnc(-c2cccc(Cl)c2Cl)c(N)n1 [LAMOTRIGINE] | 1.9 s

system: Rattus norvegicus; test: Anti-dynamic allodynia effect in Sprague-Dawley rat SNL model assessed as latency to paw withdrawal 100 mg/kg, ip after 1 hr; format: functional; details: route intraperitoneal; how it was run: as §3

SMILES | Activity
NC(=O)N1c2ccccc2C=Cc2ccccc21 [CARBAMAZEPINE] | 13.4 s
NCC1(CC(=O)O)CCCCC1 [GABAPENTIN] | 4.6 s
Nc1nnc(-c2cccc(Cl)c2Cl)c(N)n1 [LAMOTRIGINE] | 1.6 s

system: Rattus norvegicus; test: Anti-dynamic allodynia effect in Sprague-Dawley rat SNL model assessed as latency to paw withdrawal 100 mg/kg, ip after 1.5 hrs; format: functional; details: route intraperitoneal; how it was run: as §3

SMILES | Activity
NC(=O)N1c2ccccc2C=Cc2ccccc21 [CARBAMAZEPINE] | 2.9 s
NCC1(CC(=O)O)CCCCC1 [GABAPENTIN] | 6 s
Nc1nnc(-c2cccc(Cl)c2Cl)c(N)n1 [LAMOTRIGINE] | 1.9 s

system: Rattus norvegicus; test: Anti-cold allodynia effect in Sprague-Dawley rat SNL model assessed as duration of paw withdrawal 100 mg/kg, ip after 1.5 hrs; format: functional; details: route intraperitoneal
How it was run: (§4)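 Left L5 spinal nerve ligation under pentobarbital (65 mg/kg i.p.). Allodynic rats dosed i.p. 100 mg/kg, vehicle 30% v/v PEG 400 in water. Acetone (100-200 µL) misted onto midplantar affected paw after 10 min acclimatization; paw withdrawal duration, mean of three samples at least 3 min apart; n = 4 rats.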

SMILES | Activity
NC(=O)N1c2ccccc2C=Cc2ccccc21 [CARBAMAZEPINE] | 7.9 s
NCC1(CC(=O)O)CCCCC1 [GABAPENTIN] | 7.8 s
Nc1nnc(-c2cccc(Cl)c2Cl)c(N)n1 [LAMOTRIGINE] | 21.8 s

system: Rattus norvegicus; test: Anti-cold allodynia effect in Sprague-Dawley rat SNL model assessed as duration of paw withdrawal 100 mg/kg, ip after 2 hrs; format: functional; details: route intraperitoneal; how it was run: as §4

SMILES | Activity
NC(=O)N1c2ccccc2C=Cc2ccccc21 [CARBAMAZEPINE] | 19.4 s
NCC1(CC(=O)O)CCCCC1 [GABAPENTIN] | 7.6 s
Nc1nnc(-c2cccc(Cl)c2Cl)c(N)n1 [LAMOTRIGINE] | 17.3 s

system: Rattus norvegicus; test: Effect on spontaneous pain in Sprague-Dawley rat CCI model assessed as duration of paw withdrawal at 100 mg/kg, ip after 2.5 hrs; format: functional; details: route intraperitoneal; how it was run: as §2

SMILES | Activity
NC(=O)N1c2ccccc2C=Cc2ccccc21 [CARBAMAZEPINE] | 76.9 s
NCC1(CC(=O)O)CCCCC1 [GABAPENTIN] | 18.1 s
Nc1nnc(-c2cccc(Cl)c2Cl)c(N)n1 [LAMOTRIGINE] | 67.8 s

system: Rattus norvegicus; test: Antihyperalgesic effects in Sprague-Dawley rat CCI model assessed as duration of paw withdrawal at 100 mg/kg, ip after 0.5 hr; format: functional; details: route intraperitoneal

SMILES | Activity
NC(=O)N1c2ccccc2C=Cc2ccccc21 [CARBAMAZEPINE] | 13.3 s
NCC1(CC(=O)O)CCCCC1 [GABAPENTIN] | 36.8 s
Nc1nnc(-c2cccc(Cl)c2Cl)c(N)n1 [LAMOTRIGINE] | 36.2 s

system: Rattus norvegicus; test: Antihyperalgesic effects in Sprague-Dawley rat CCI model assessed as duration of paw withdrawal at 100 mg/kg, ip after 1 hr; format: functional; details: route intraperitoneal

SMILES | Activity
NC(=O)N1c2ccccc2C=Cc2ccccc21 [CARBAMAZEPINE] | 15.7 s
NCC1(CC(=O)O)CCCCC1 [GABAPENTIN] | 12.3 s
Nc1nnc(-c2cccc(Cl)c2Cl)c(N)n1 [LAMOTRIGINE] | 36.7 s

system: Rattus norvegicus; test: Antihyperalgesic effects in Sprague-Dawley rat CCI model assessed as duration of paw withdrawal at 100 mg/kg, ip after 1.5 hrs; format: functional; details: route intraperitoneal

SMILES | Activity
NC(=O)N1c2ccccc2C=Cc2ccccc21 [CARBAMAZEPINE] | 22.9 s
NCC1(CC(=O)O)CCCCC1 [GABAPENTIN] | 10.7 s
Nc1nnc(-c2cccc(Cl)c2Cl)c(N)n1 [LAMOTRIGINE] | 35.7 s

system: Rattus norvegicus; test: Antihyperalgesic effects in Sprague-Dawley rat CCI model assessed as duration of paw withdrawal at 100 mg/kg, ip after 2 hrs; format: functional; details: route intraperitoneal

SMILES | Activity
NC(=O)N1c2ccccc2C=Cc2ccccc21 [CARBAMAZEPINE] | 21.7 s
NCC1(CC(=O)O)CCCCC1 [GABAPENTIN] | 9.2 s
Nc1nnc(-c2cccc(Cl)c2Cl)c(N)n1 [LAMOTRIGINE] | 33.7 s

system: Rattus norvegicus; test: Antihyperalgesic effects in Sprague-Dawley rat CCI model assessed as duration of paw withdrawal at 100 mg/kg, ip after 2.5 hrs; format: functional; details: route intraperitoneal

SMILES | Activity
NC(=O)N1c2ccccc2C=Cc2ccccc21 [CARBAMAZEPINE] | 24 s
NCC1(CC(=O)O)CCCCC1 [GABAPENTIN] | 8.4 s
Nc1nnc(-c2cccc(Cl)c2Cl)c(N)n1 [LAMOTRIGINE] | 29.8 s

system: Rattus norvegicus; test: Antihyperalgesic effects in Sprague-Dawley rat SNL model assessed as duration of paw withdrawal at 100 mg/kg, ip after 0.5 hr, ip; format: functional; details: route intraperitoneal
How it was run: (§5)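 L5 SNL rats (n = 4), dosed 100 mg/kg i.p. (vehicle 30% v/v PEG 400 in water). Pin-prick to midplantar ipsilateral left hindpaw; withdrawal duration, mean of three responses; ≥2 s defined abnormal. Mean ± SEM; one-way ANOVA with Bonferroni versus predrug.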

SMILES | Activity
NC(=O)N1c2ccccc2C=Cc2ccccc21 [CARBAMAZEPINE] | 11.1 s
NCC1(CC(=O)O)CCCCC1 [GABAPENTIN] | 20.1 s
Nc1nnc(-c2cccc(Cl)c2Cl)c(N)n1 [LAMOTRIGINE] | 22.5 s

system: Rattus norvegicus; test: Antihyperalgesic effects in Sprague-Dawley rat SNL model assessed as duration of paw withdrawal at 100 mg/kg, ip after 1 hr, ip; format: functional; details: route intraperitoneal; how it was run: as §5

SMILES | Activity
NC(=O)N1c2ccccc2C=Cc2ccccc21 [CARBAMAZEPINE] | 5.2 s
NCC1(CC(=O)O)CCCCC1 [GABAPENTIN] | 10.2 s
Nc1nnc(-c2cccc(Cl)c2Cl)c(N)n1 [LAMOTRIGINE] | 8.2 s

system: Rattus norvegicus; test: Antihyperalgesic effects in Sprague-Dawley rat SNL model assessed as duration of paw withdrawal at 100 mg/kg, ip after 1.5 hrs, ip; format: functional; details: route intraperitoneal; how it was run: as §5

SMILES | Activity
NC(=O)N1c2ccccc2C=Cc2ccccc21 [CARBAMAZEPINE] | 6.6 s
NCC1(CC(=O)O)CCCCC1 [GABAPENTIN] | 10 s
Nc1nnc(-c2cccc(Cl)c2Cl)c(N)n1 [LAMOTRIGINE] | 10.1 s

system: Rattus norvegicus; test: Antihyperalgesic effects in Sprague-Dawley rat SNL model assessed as duration of paw withdrawal at 100 mg/kg, ip after 2.5 hrs, ip; format: functional; details: route intraperitoneal; how it was run: as §5

SMILES | Activity
NC(=O)N1c2ccccc2C=Cc2ccccc21 [CARBAMAZEPINE] | 5.8 s
NCC1(CC(=O)O)CCCCC1 [GABAPENTIN] | 8.8 s
Nc1nnc(-c2cccc(Cl)c2Cl)c(N)n1 [LAMOTRIGINE] | 17.3 s

species on record: Rattus norvegicus; test: Anti-dynamic allodynic effect in Sprague-Dawley rat CCI model assessed as latency to paw withdrawal after 0.5 hr; format: functional; details: not given
How it was run: (§6)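 Rats with sciatic nerve chronic constriction injury (pentobarbital 65 mg/kg i.p. anaesthesia), baseline and day 9 testing, then drug per randomization table. After 10 min acclimatization, affected plantar surface stroked mildly with a cotton-bud; paw lift recorded. n = 4; retested 0.5-2.5 h post-dose.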

SMILES | Activity
NC(=O)N1c2ccccc2C=Cc2ccccc21 [CARBAMAZEPINE] | 2.7 s
NCC1(CC(=O)O)CCCCC1 [GABAPENTIN] | 1.6 s
Nc1nnc(-c2cccc(Cl)c2Cl)c(N)n1 [LAMOTRIGINE] | 5.7 s

species on record: Rattus norvegicus; test: Anti-dynamic allodynic effect in Sprague-Dawley rat CCI model assessed as latency to paw withdrawal after 1 hr; format: functional; details: not given; how it was run: as §6

SMILES | Activity
NC(=O)N1c2ccccc2C=Cc2ccccc21 [CARBAMAZEPINE] | 3.7 s
NCC1(CC(=O)O)CCCCC1 [GABAPENTIN] | 4.6 s
Nc1nnc(-c2cccc(Cl)c2Cl)c(N)n1 [LAMOTRIGINE] | 1.3 s

species on record: Rattus norvegicus; test: Anti-dynamic allodynic effect in Sprague-Dawley rat CCI model assessed as latency to paw withdrawal after 1.5 hr; format: functional; details: not given; how it was run: as §6

SMILES | Activity
NC(=O)N1c2ccccc2C=Cc2ccccc21 [CARBAMAZEPINE] | 4.9 s
NCC1(CC(=O)O)CCCCC1 [GABAPENTIN] | 5.5 s
Nc1nnc(-c2cccc(Cl)c2Cl)c(N)n1 [LAMOTRIGINE] | 0.9 s

species on record: Rattus norvegicus; test: Anti-dynamic allodynic effect in Sprague-Dawley rat CCI model assessed as latency to paw withdrawal after 2 hr; format: functional; details: not given; how it was run: as §6

SMILES | Activity
NC(=O)N1c2ccccc2C=Cc2ccccc21 [CARBAMAZEPINE] | 3.4 s
NCC1(CC(=O)O)CCCCC1 [GABAPENTIN] | 5.9 s
Nc1nnc(-c2cccc(Cl)c2Cl)c(N)n1 [LAMOTRIGINE] | 0.9 s

species on record: Rattus norvegicus; test: Anti-dynamic allodynic effect in Sprague-Dawley rat CCI model assessed as latency to paw withdrawal after 2.5 hr; format: functional; details: not given; how it was run: as §6

SMILES | Activity
NC(=O)N1c2ccccc2C=Cc2ccccc21 [CARBAMAZEPINE] | 3.8 s
NCC1(CC(=O)O)CCCCC1 [GABAPENTIN] | 6.6 s
Nc1nnc(-c2cccc(Cl)c2Cl)c(N)n1 [LAMOTRIGINE] | 1 s

system: Rattus norvegicus; test: Anti-cold allodynia effect in Sprague-Dawley rat CCI model assessed as duration of paw withdrawal at 100 mg/kg, ip after 0.5 hr; format: functional; details: route intraperitoneal
How it was run: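 CCI by sciatic nerve ligation under pentobarbital (65 mg/kg i.p.). Rats tested at baseline and 9 days post-surgery; those with allodynia dosed i.p. 100 mg/kg, vehicle 30% v/v PEG 400 in water. Acetone (100-200 µL) misted on midplantar affected paw; withdrawal duration recorded, three samples averaged, at least 3 min apart; n = 4.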

SMILES | Activity
NC(=O)N1c2ccccc2C=Cc2ccccc21 [CARBAMAZEPINE] | 12.8 s
NCC1(CC(=O)O)CCCCC1 [GABAPENTIN] | 26.8 s
Nc1nnc(-c2cccc(Cl)c2Cl)c(N)n1 [LAMOTRIGINE] | 53.7 s
